Reference: ChEMBL document CHEMBL1159001, “Isolation, purification, and cytotoxicity of 5-methoxypodophyllotoxin, a lignan from a root culture of Linum flavum” (1992)
Values after ≈ are worked out from the molar mass of the structure shown.

Experiments:
HeLa = test: Cytotoxicity against human HeLa cells after 4 days by trypan blue assay; type: functional; conditions: 96 h, read-out: ED50 (the source's name)
Outline: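 HeLa cells cultured in Joklik's MEM with 10% fetal calf serum, streptomycin and penicillin G (doubling time ca. 24 h). Exponentially growing cells with >95% trypan-blue viability. Lignans were taken from 0.5 or 5 mM stocks in 96% EtOH, and 24 twofold dilutions were made in medium. 2000 cells/well, 4 days at 37°, 5% CO2. Growth was scored visually by pellet diameter against untreated controls, and ED50 (50% growth inhibition) calculated.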

[1] = Cytotoxicity against mouse EAT cells after 4 days by trypan blue assay; type: functional; conditions: 96 h, read-out: ED50 (the source's name)
Outline: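 Murine Ehrlich ascites tumor cells grown in suspension in RPMI 1640 with 10% fetal calf serum, streptomycin and penicillin G (doubling time 12–14 h). Exponential-phase cells, viability >95% by trypan blue. Lignans came from 0.5 or 5 mM 96% EtOH stocks, in 24 twofold dilutions. 2000 viable cells/well, incubated 4 days at 37°, 5% CO2. Sedimented pellet diameters were compared visually with untreated wells, and ED50 derived as 50% growth inhibition.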

| Structure (SMILES) | EC50 (HeLa) [µg/mL] | EC50 [1] [µg/mL] |
| --- | --- | --- |
| COc1cc([C@@H]2c3cc4c(cc3[C@H](O)[C@H]3COC(=O)[C@H]23)OCO4)cc(OC)c1OC [PODOFILOX] | 20.5 (≈ 49.5 µM) | 42.8 (≈ 103 µM) |
| COc1cc([C@@H]2c3cc4c(cc3[C@@H](O[C@@H]3O[C@@H]5CO[C@@H](c6cccs6)O[C@H]5[C@H](O)[C@H]3O)[C@H]3COC(=O)[C@H]23)OCO4)cc(OC)c1O [TENIPOSIDE] | 0.3 (≈ 0.457 µM) | 0.06 (≈ 0.0914 µM) |
| COc1cc([C@@H]2c3cc4c(c(OC)c3[C@H](O)[C@H]3COC(=O)[C@H]23)OCO4)cc(OC)c1OC | 22 (≈ 49.5 µM) | 32 (≈ 72 µM) |
| COc1cc([C@@H]2c3cc4c(cc3[C@@H](O[C@@H]3O[C@@H]5CO[C@@H](C)O[C@H]5[C@H](O)[C@H]3O)[C@H]3COC(=O)[C@H]23)OCO4)cc(OC)c1O [ETOPOSIDE] | 7.9 (≈ 13.4 µM) | 1.1 (≈ 1.87 µM) |
| COc1cc([C@@H]2c3cc4c(cc3[C@H](O[C@@H]3O[C@H](CO)[C@@H](O)[C@H](O)[C@H]3O)[C@H]3COC(=O)[C@H]23)OCO4)cc(OC)c1OC | 21.8 (≈ 37.8 µM) | 30 (≈ 52 µM) |
